Measured values of several laboratories.
In brackets after ≈: the same amount, converted by molar mass.

SMILES | target or system | assay | system | setting | measurement | result
CCC(=CCc1c(O)cc2c(c1O)C(=O)C[C@@H](c1ccc(O)cc1)O2)CC | HeLa | cell growth or viability, MTT |  | 100 µM, 48 h | inhibition | 99.5%
CNC(=S)NN=Cc1ccc(O)c(OC)c1 | Leishmania major | parasite growth | J774.A1 | 72 h, intracellular, amastigote | IC50 | 112 µM
CCC(=CCc1c(O)cc2c(c1O)C(=O)C[C@@H](c1ccccc1O)O2)CC | HeLa | cell growth or viability, MTT |  | 30 µM, 48 h | inhibition | 9.27%
CC(=O)NC[C@H]1CN(c2ccc(N3CCOCC3)c(F)c2)C(=O)O1 | Enterococcus faecalis | microbial growth, broth dilution |  | clinical isolate | MIC50 | 0.5 µg/mL (≈ 1.48 µM)
COc1ccc(Nc2cnnc3cc(-c4cnc(N5CCN(C)CC5)nc4)ccc23)cc1Cl | Leishmania major | parasite growth |  | intracellular, amastigote | EC50 | > 2.2 µM
COc1c(N2C[C@@H]3CCCN[C@@H]3C2)c(F)cc2c(=O)c(C(=O)O)cn(C3CC3)c12 | Enterococcus faecalis | microbial growth, broth dilution |  | clinical isolate | MIC50 | 0.5 µg/mL (≈ 1.25 µM)
COc1ccc(Nc2cnnc3cc(-c4cnc(N5CCCN(C)CC5)nc4)ccc23)nc1 | Leishmania major | parasite growth |  | intracellular, amastigote | EC50 | > 23 µM
C[C@@H]1[C@H](O)[C@@H](C)/C=C/C=C/C=C/C=C/C=C/C=C/C=C/[C@H](O[C@@H]2O[C@H](C)[C@@H](O)[C@H](N)[C@@H]2O)C[C@@H]2O[C@](O)(C[C@@H](O)C[C@@H](O)[C@H](O)CC[C@@H](O)C[C@@H](O)CC(=O)O[C@H]1C)C[C@H](O)[C@H]2C(=O)O | Leishmania major | parasite growth, MTT |  | 72 h, promastigote | IC50 | 9.6 µM
